# Experiments:
# Serum [1] = test: Drug level in Gunn rat serum at 250 mg/kg coadministered with ritonavir measured on day 1; assay type: ADME, organism-based; set-up: dose 250 mg/kg; conditions: in vivo
# Method in brief: (§1)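 Gunn rats (n = 8-10 per arm) dosed orally with compound in 5% ethanol/95% propylene glycol with p-toluenesulfonic acid, together with 50 mg/kg RTV. Plasma was sampled 4 h after the first and second doses. Drug was measured by HPLC and bilirubin […]. Change in bilirubin (mg/dL) reported as mean with SD.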
# Rattus norvegicus [2] = test: Toxicity in Gunn rat assessed as unconjugated-bilirubin level at 250 mg/kg coadministered with ritonavir measured on day 1; assay type: organism-based; set-up: dose 250 mg/kg; conditions: in vivo; method in brief: as §1
# [3] = test system: Human immunodeficiency virus 1; test: Antiviral activity against HIV1 bearing protease gene with A17 mutation infected in human MT4 cells after 5 days by MTT assay; assay type: functional, organism-based; conditions: Human immunodeficiency virus 1, MT4, 120 h
# Method in brief: (§2)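 HIV-1 A17 mutant clone carrying protease mutations L10F, V32I, M46I, I47V, Q58E and I84V, generated by in vitro serial passage under LPV/RTV. EC50 was determined in MT-4 cells. Wild-type reference strain was HIV-1 pNL4-3.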
# [4] = test system: Human immunodeficiency virus 1; test: Antiviral activity against wild-type HIV1 pNL4-3 infected in human MT4 cells after 5 days by MTT assay in presence of 50% human serum; assay type: functional, organism-based; conditions: Human immunodeficiency virus 1, MT4, 120 h
# [5] = test system: Human immunodeficiency virus 1; test: Fold resistance, ratio of EC50 for HIV1 bearing protease gene with A17 mutation to EC50 for wild-type HIV1 pNL4-3; assay type: functional; method in brief: as §2
# [6] = test system: Human immunodeficiency virus 1; test: Antiviral activity against wild-type HIV1 pNL4-3 infected in human MT4 cells after 5 days by MTT assay; assay type: functional, organism-based; conditions: Human immunodeficiency virus 1, MT4, 120 h
# Cytochrome P450 1A2 = biological target: T1, Cytochrome P450 1A2 (Homo sapiens, UniProt P05177); test: Inhibition of CYP1A2 assessed as phenacetin O-deethylation; assay type: ADME
# T1 sequence (P05177 whole entry): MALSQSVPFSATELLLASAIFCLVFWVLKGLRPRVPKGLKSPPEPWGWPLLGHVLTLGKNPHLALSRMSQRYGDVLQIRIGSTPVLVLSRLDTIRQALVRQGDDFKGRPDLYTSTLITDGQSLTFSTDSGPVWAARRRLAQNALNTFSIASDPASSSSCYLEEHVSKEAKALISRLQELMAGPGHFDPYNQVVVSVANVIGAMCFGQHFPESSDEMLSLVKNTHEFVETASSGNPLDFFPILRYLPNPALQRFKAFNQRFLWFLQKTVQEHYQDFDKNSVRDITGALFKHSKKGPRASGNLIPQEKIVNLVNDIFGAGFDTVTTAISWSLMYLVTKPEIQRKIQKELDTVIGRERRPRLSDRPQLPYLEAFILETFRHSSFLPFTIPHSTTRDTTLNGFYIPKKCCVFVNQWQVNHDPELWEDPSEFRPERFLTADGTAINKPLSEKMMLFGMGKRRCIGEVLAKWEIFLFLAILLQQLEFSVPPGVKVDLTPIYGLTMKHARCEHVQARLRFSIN
# Method in brief: (§3)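 CYP inhibition in vitro, with probe reactions of phenacetin O-deethylation (CYP1A2), tolbutamide hydroxylation (CYP2C9), S-mephenytoin hydroxylation (CYP2C19) and dextromethorphan O-demethylation (CYP2D6). Reported as IC50 in µM.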
# [7] = test system: Human immunodeficiency virus 1; test: Antiviral activity against HIV1 bearing protease gene with B26 mutation infected in human MT4 cells after 5 days by MTT assay; assay type: functional, organism-based; conditions: Human immunodeficiency virus 1, MT4, 120 h
# Cathepsin D = Cathepsin D (Homo sapiens, UniProt P07339); test: Inhibition of cathepsin D
# Sequence of Cathepsin D (P07339 65-162 limits assumed): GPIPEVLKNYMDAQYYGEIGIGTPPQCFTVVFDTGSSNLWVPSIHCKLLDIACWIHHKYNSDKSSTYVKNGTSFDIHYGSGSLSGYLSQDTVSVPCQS
# Sequence of Cathepsin D (P07339 169-412 limits assumed): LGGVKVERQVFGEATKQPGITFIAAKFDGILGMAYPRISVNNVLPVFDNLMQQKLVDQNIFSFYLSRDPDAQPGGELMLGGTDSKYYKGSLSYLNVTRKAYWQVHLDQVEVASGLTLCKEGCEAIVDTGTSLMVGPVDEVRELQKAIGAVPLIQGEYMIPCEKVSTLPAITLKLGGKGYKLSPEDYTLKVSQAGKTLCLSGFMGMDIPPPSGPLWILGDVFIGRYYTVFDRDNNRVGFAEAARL
# Serum [8] = test: Drug level in Gunn rat serum at 125 mg/kg coadministered with ritonavir measured on day 1; assay type: ADME, organism-based; set-up: dose 125 mg/kg; conditions: in vivo; method in brief: as §1
# [9] = AUC in Sprague-Dawley rat at 5 mg/kg, po in presence of ritonavir; assay type: ADME, organism-based; set-up: dose 5 mg/kg, route oral; conditions: plasma
# Method in brief: (§4)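 Male Sprague-Dawley-derived rats (n = 3) dosed iv or by oral gavage with 5 mg/mL solutions in 5% dextrose containing 20% ethanol, 30% propylene glycol and methanesulfonic acid equivalents. Plasma was sampled at 10 time points over 8 h, extracted into ethyl acetate/hexane and analysed by reversed-phase HPLC with internal standard. AUC in µg·h/mL.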
# Rattus norvegicus [10] = test: Toxicity in Gunn rat assessed as unconjugated-bilirubin level at 125 mg/kg coadministered with ritonavir measured on day 1; assay type: organism-based; set-up: dose 125 mg/kg; conditions: in vivo; method in brief: as §1
# [11] = Cmax in dog at 5 mg/kg, po coadministered with 5 mg/kg ritonavir; assay type: ADME, organism-based, Canis lupus familiaris; set-up: dose 5 mg/kg, route oral; conditions: in vivo
# Method in brief: (§5)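 Male and female beagle dogs (n = 3) given oral gavage doses formulated as 5 mg/mL solutions in 5% dextrose with 20% ethanol, 30% propylene glycol and methanesulfonic acid, alone or with RTV (2.5 or 5 mg/kg). Plasma was taken at 12 time points over 12 h, extracted with ethyl acetate/hexane and analysed by reversed-phase HPLC with internal standard. AUC in µg·h/mL; Cmax and C12h in µg/mL.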
# [12] = Cmax in dog at 5 mg/kg, po; assay type: ADME, organism-based, Canis lupus familiaris; set-up: dose 5 mg/kg, route oral; conditions: in vivo; method in brief: as §5
# [13] = Cmax in dog at 5 mg/kg, po coadministered with 2.5 mg/kg ritonavir; assay type: ADME, organism-based, Canis lupus familiaris; set-up: dose 5 mg/kg, route oral; conditions: in vivo; method in brief: as §5
# [14] = AUC in dog at 5 mg/kg, po coadministered with 2.5 mg/kg ritonavir; assay type: ADME, organism-based, Canis lupus familiaris; conditions: plasma; method in brief: as §5
# [15] = Solubility at pH 7.4; assay type: physicochemical; conditions: buffer
# Method in brief: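 Solubility measured in µg/mL at pH 7.4 and 25 °C.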
# [16] = Oral bioavailability in Sprague-Dawley rat at 5 mg/kg; assay type: ADME, organism-based; conditions: in vivo; method in brief: as §4
# Cytochrome P450 2C9 = Cytochrome P450 2C9 (Homo sapiens, UniProt P11712); test: Inhibition of CYP2C9 assessed as Tolbutamide hydroxylation; assay type: ADME; method in brief: as §3
# Sequence of Cytochrome P450 2C9 (P11712 whole entry): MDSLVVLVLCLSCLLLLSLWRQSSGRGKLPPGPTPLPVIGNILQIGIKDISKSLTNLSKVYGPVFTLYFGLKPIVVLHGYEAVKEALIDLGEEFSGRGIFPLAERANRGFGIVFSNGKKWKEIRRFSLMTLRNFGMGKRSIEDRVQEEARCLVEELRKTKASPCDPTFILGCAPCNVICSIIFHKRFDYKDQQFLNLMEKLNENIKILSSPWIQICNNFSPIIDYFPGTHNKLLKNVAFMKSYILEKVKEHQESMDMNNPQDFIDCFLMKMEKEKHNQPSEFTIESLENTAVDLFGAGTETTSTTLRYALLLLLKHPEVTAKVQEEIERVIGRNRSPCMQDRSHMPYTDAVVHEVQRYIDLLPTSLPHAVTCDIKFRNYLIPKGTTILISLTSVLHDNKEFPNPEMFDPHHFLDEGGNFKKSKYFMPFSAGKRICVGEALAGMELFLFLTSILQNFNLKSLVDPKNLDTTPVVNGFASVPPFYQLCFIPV
# [17] = AUC in Sprague-Dawley rat at 5 mg/kg, po; assay type: ADME, organism-based; set-up: dose 5 mg/kg, route oral; conditions: plasma; method in brief: as §4
# [18] = Half life in Sprague-Dawley rat at 5 mg/kg, iv; assay type: ADME, organism-based; set-up: dose 5 mg/kg, route intravenous; conditions: in vivo; method in brief: as §4
# [19] = Concentration of drug after 12 hrs in dog at 5 mg/kg, po coadministered with 5 mg/kg ritonavir; assay type: ADME, organism-based, Canis lupus familiaris; conditions: in vivo, read-out: Drug uptake; method in brief: as §5
# [20] = AUC in dog at 5 mg/kg, po coadministered with 5 mg/kg ritonavir; assay type: ADME, organism-based, Canis lupus familiaris; conditions: plasma; method in brief: as §5
# Cytochrome P450 2D6 = Cytochrome P450 2D6 (Homo sapiens, UniProt P10635); test: Inhibition of CYP2D6 assessed as dextromethorphan O-demethylation; assay type: ADME; method in brief: as §3
# Sequence of Cytochrome P450 2D6 (P10635 whole entry): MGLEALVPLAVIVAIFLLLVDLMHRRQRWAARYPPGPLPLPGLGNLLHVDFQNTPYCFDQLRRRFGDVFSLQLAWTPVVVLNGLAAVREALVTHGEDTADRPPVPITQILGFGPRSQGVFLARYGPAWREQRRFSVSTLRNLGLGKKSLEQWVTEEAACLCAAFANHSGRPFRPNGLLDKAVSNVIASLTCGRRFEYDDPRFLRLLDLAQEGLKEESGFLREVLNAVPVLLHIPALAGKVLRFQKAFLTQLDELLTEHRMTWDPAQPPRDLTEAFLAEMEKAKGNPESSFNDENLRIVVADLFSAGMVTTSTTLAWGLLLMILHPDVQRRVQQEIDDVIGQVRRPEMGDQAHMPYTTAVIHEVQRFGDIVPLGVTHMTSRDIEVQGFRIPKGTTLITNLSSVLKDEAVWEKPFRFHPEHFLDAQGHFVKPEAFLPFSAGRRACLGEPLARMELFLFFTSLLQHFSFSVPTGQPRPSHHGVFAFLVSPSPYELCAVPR
# Cytochrome P450 3A4 = Cytochrome P450 3A4 (Homo sapiens, UniProt P08684); test: Inhibition of CYP3A4 assessed as midazolam 1'- hydroxylation; assay type: ADME
# Sequence of Cytochrome P450 3A4 (P08684 whole entry): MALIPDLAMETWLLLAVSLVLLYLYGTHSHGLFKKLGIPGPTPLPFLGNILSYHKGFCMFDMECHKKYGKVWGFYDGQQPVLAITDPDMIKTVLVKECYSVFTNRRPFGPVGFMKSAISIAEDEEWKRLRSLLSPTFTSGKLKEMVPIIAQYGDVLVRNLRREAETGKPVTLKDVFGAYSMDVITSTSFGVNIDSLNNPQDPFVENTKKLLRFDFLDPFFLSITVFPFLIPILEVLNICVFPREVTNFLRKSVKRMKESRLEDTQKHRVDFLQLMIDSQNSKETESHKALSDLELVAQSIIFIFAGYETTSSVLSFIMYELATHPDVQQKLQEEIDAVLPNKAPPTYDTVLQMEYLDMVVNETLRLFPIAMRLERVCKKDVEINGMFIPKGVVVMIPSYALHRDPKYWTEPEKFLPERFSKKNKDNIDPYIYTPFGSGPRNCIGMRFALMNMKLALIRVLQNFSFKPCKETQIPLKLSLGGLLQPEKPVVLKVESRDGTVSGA
# Method in brief: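 CYP3A4 inhibition was measured as midazolam 1′-hydroxylation and expressed as Ki in nM.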
# [21] = Inhibition of human pepsin
# [22] = Protein binding in human plasma by equilibrium dialysis; assay type: ADME, cell-free; conditions: read-out: PB (converted)
# Method in brief: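 Percentage bound in human plasma, determined by equilibrium dialysis.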
# [23] = Clearance in Sprague-Dawley rat at 5 mg/kg, iv; assay type: ADME, organism-based; set-up: dose 5 mg/kg, route intravenous; conditions: in vivo; method in brief: as §4
# Renin = biological target: T2, Renin (Homo sapiens, UniProt P00797); test: Inhibition of renin
# T2 sequence (P00797 whole entry): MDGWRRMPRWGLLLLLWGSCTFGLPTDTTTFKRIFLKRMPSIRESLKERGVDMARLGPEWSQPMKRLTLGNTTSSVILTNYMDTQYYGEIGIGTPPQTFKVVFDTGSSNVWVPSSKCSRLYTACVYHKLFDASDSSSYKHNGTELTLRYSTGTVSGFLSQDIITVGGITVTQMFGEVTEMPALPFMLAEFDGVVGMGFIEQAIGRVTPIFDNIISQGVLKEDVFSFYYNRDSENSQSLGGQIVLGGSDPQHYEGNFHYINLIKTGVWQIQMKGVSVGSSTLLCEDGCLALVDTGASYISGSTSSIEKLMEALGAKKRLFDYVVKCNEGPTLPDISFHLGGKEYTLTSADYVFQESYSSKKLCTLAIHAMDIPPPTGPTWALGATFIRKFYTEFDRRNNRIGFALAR
# [24] = AUC in dog at 5 mg/kg, po; assay type: ADME, organism-based, Canis lupus familiaris; set-up: dose 5 mg/kg, route oral; conditions: plasma; method in brief: as §5
# Cytochrome P450 2C19 = Cytochrome P450 2C19 (Homo sapiens, UniProt P33261); test: Inhibition of CYP2C19 assessed as S-mephenytion hydroxylation; assay type: ADME; method in brief: as §3
# Sequence of Cytochrome P450 2C19 (P33261 whole entry): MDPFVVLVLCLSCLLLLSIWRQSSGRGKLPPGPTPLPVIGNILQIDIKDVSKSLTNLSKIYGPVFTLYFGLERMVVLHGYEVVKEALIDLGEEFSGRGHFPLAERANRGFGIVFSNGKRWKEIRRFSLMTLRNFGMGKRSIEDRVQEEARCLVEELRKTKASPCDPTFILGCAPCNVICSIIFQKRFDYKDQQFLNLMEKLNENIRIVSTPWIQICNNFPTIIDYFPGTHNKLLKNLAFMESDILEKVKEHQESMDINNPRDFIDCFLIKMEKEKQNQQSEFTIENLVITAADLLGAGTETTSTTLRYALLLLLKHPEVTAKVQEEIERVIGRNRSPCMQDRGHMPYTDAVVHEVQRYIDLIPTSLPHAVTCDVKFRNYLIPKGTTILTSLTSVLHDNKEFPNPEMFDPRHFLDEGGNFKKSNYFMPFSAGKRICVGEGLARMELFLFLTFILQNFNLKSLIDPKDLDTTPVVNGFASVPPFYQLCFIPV
# [25] = Concentration of drug after 12 hrs in dog at 5 mg/kg, po coadministered with 2.5 mg/kg ritonavir; assay type: ADME, organism-based, Canis lupus familiaris; conditions: in vivo, read-out: Drug uptake; method in brief: as §5
# [26] = test system: Human immunodeficiency virus 1; test: Antiviral activity against HIV1 bearing protease gene with P25 mutation infected in human MT4 cells after 5 days by MTT assay; assay type: functional, organism-based; conditions: Human immunodeficiency virus 1, MT4, 120 h
compound,measurement,setting,value
COC(=O)N[C@H](C(=O)NN(Cc1ccccc1)C[C@H](O)[C@H](Cc1ccccc1)NC(=O)[C@@H](N1CCN(Cc2cccc(C)n2)C1=O)C(C)(C)C)C(C)(C)C,Drug uptake,Serum [1],13.28 µg/mL
same,Activity,Rattus norvegicus [2],0.429 mg/dL
COC(=O)N[C@H](C(=O)N[C@@H](Cc1ccccc1)C[C@H](O)[C@H](Cc1ccccc1)NC(=O)[C@@H](N1CCN(Cc2cccc(C)n2)C1=O)C(C)(C)C)C(C)(C)C,EC50,[3],0.088 µM
same,Drug uptake,Serum [1],18.68 µg/mL
same,Activity,Rattus norvegicus [2],0.195 mg/dL
same,EC50,[4],0.179 µM
same,Ratio EC50,[5],7
same,EC50,[6],0.013 µM
COC(=O)N[C@H](C(=O)N[C@H](Cc1ccc(-c2ccccn2)cc1)C[C@H](O)[C@H](Cc1ccccc1)NC(=O)[C@@H](N1CCN(Cc2cccc(C(C)(C)O)n2)C1=O)C(C)(C)C)C(C)(C)C,EC50,[3],0.01 µM
same,IC50,Cytochrome P450 1A2,> 5 µM
same,EC50,[7],0.025 µM
same,Ki,Cathepsin D,0.54 µM
same,Drug uptake,Serum [8],9.37 µg/mL
same,AUC,[9],12900 ng·h/mL
same,Activity,Rattus norvegicus [10],0.125 mg/dL
same,Cmax,[11],2560 ng/mL
same,Cmax,[12],40 ng/mL
same,Cmax,[13],2220 ng/mL
same,AUC,[14],6720 ng·h/mL
same,solubility,[15],11.3 µg/mL
same,bioavailability,[16],4.9%
same,IC50,Cytochrome P450 2C9,> 5 µM
same,AUC,[17],180 ng·h/mL
same,half-life,[18],30 min
same,concentration at 12 h,[19],58 ng/mL
same,EC50,[4],0.019 µM
same,AUC,[20],10600 ng·h/mL
same,IC50,Cytochrome P450 2D6,> 5 µM
same,Ki,Cytochrome P450 3A4,0.066 µM
same,Ki,[21],200 µM
same,fraction unbound,[22],0.018
same,clearance,[23],22.5 mL/min/kg
same,Ki,Renin,> 20 µM
same,AUC,[24],20 ng·h/mL
same,IC50,Cytochrome P450 2C19,> 5 µM
same,concentration at 12 h,[25],13 ng/mL
same,EC50,[26],0.045 µM
same,EC50,[6],0.003 µM

# From ChEMBL document CHEMBL1153436, “2-Pyridyl P1'-substituted symmetry-based human immunodeficiency virus protease inhibitors (A-792611 and A-790742) with potential for convenient dosing and reduced side effects” (J Med Chem, 2009)
